SENP8 block-1: SENP8 protease inhibitors, primary screen, biochemical, luminescence; purified SENP8, Z-RLRGG-aminoluciferin cleavage; inhibition, % at 10 µM; 330,000 compounds, 1.2% hits; AID 2540, 2010; in the data active = inhibition above about 50%
Target sequence (Q96LD8 whole entry, looked up): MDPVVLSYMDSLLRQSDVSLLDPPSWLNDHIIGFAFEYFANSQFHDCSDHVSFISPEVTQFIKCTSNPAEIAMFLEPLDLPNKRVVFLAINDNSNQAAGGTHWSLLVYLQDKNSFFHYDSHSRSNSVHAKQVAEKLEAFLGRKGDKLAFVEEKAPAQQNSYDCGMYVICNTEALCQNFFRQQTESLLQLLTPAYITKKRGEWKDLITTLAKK
SENP1 FRET inh: human SENP1 catalytic domain inhibitors, primary screen, biochemical, FRET, uHTS; 360,000 compounds, 0.21% hits; inhibition, % at 10 µM; AID 624204, 2012; Sentrin-specific protease 1 (Homo sapiens), Q9P0U3; recombinant SENP1 catalytic domain, CyPet-SUMO1-YPet FRET cleavage;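 active = inhibition at least 30% at 10 µM, raw YFP signal under a set limit, fluorescence ratio 0.5 to 1.5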;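 note: 0% = enzyme with DMSO and 100% = no enzyme wells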
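System: Recombinant human SENP1 catalytic domain, His6-tagged | Incubation: Enzyme reaction for 50 min at room temperature, dark | Medium: Tris pH 8 with BME, BSA, NP40 and catalase | Also added: 25 nM SUMO1 FRET substrate | Compound: 10 µM single point, 0.5% DMSO | Measured by: FRET fluorescence in CFP and YFP emission channels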
SENP7 inh: SENP7 protease inhibitors, primary screen, biochemical, luminescence, uHTS | Sentrin-specific protease 7 (Homo sapiens), Q9BQF6 | 330,000 compounds, 1.5% hits | recombinant SENP7, Z-RLRGG-aminoluciferin luminescence, 40 min | inhibition, % at 5 µM;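 active = inhibition above about 50% at the single test dose, limit read from the data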;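 note: plate controls were DMSO with enzyme for no effect and no enzyme buffer wells for full effect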
Target sequence (Q9BQF6 706-1050 limits assumed): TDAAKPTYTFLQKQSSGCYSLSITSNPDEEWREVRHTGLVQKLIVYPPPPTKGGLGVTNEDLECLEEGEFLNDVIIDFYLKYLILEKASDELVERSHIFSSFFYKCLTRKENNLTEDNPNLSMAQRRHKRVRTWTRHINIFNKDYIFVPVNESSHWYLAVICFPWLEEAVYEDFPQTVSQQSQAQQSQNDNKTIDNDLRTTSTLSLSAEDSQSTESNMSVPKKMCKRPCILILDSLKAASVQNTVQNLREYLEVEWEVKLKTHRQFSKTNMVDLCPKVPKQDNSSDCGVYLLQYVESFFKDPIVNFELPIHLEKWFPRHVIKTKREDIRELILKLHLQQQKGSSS
SENP6 inh: SENP6 protease inhibitors, primary screen, biochemical, luminescence, uHTS; Sentrin-specific protease 6 (Homo sapiens), Q9GZR1; Recombinant SENP6 catalytic domain, aminoluciferin luminescence; inhibition, % at 10 µM; 330,000 compounds, 1.8% hits; AID 2599, 2010;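 active = inhibition above about 50% at the single tested dose, limit read from the data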;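 note: plate controls were DMSO wells with enzyme for no effect and DMSO wells lacking enzyme for full effect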
Platelet DG rel: inhibitors of platelet dense granule secretion, primary screen, cell-based, MLPCN, human platelets; human platelet-rich plasma, SFLLRN dense granule ATP release, luminescence; inhibition, %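 (compounds screened at 7.5 µM in platelet-rich plasma)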; 300,000 compounds, 0.22% hits;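 active = mean replicate score, as percent of positive control, at or above 50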
SENP8 block-2: human SENP8 protease inhibitors, primary screen, biochemical, fluorescence, Nedd8 protein substrate, uHTS; Sentrin-specific protease 8 (Homo sapiens), Q96LD8; recombinant SENP8; inhibition, % at 20 µM; 360,000 compounds, 0.64% hits; AID 602440, 2012; in the data active = inhibition mostly above about 40%, no sharp cut-off; inactive = mostly below about 27%
SENP8 conf: SENP8 protease inhibitors, retest, confirmation, biochemical, luminescence, single concentration | shares compounds with SENP7 inh | Recombinant SENP8, Z-RLRGG-aminoluciferin luminescence, 60 min | inhibition, % at 12.5 µM | 6,200 compounds, 40% hits | AID 488912, 2010;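 active = mean inhibition across replicates above about 50%, limit read from the data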
SENP6 conf: SENP6 protease inhibitors, confirmation, biochemical, luminescence, single concentration. shares compounds with SENP7 inh. recombinant SENP6, Z-RLRGG-aminoluciferin luminescence. inhibition, % at 12.5 µM. 6,200 compounds, 58% hits. AID 488915, 2010
SENP7 conf: SENP7 protease inhibitors, retest, confirmation, biochemical, luminescence, single concentration; shares compounds with SENP7 inh; recombinant SENP7, Z-RLRGG-aminoluciferin luminescence, 40 min; inhibition, % at 12.5 µM; 6,200 compounds, 69% hits; AID 488917, 2010
Casp3 select: caspase-3 protease inhibitors, confirmation, selectivity assay for SENP inhibitor project, biochemical, single concentration | purified caspase-3, Z-DEVD-aminoluciferin luminescence, 60 min | 6,200 compounds, 60% hits | inhibition, % at 12.5 µM | shares compounds with SENP7 inh;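 active = mean inhibition above about 50%, limit read from the data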;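 note: plate controls were enzyme with DMSO for no effect and wells without caspase-3 for full effect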
SENP luc ctr: interferes with luciferase luminescence in SENP counter-screen | shares compounds with SENP7 inh | Pre-incubated SENP8/Z-RLRGG-aminoluciferin, luciferase luminescence interference | inhibition, % at 12.5 µM | 6,200 compounds, 39% hits;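 active = mean inhibition above about 50% when retested at one dose, limit read from the data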;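 note: plate controls were DMSO wells with completed reaction for no effect and substrate without enzyme for full effect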
* marks the source's active call; other numbers are inactive results; i = inactive; x = no result given. Sampled rows, rich in hits. Any-hit rate of the full collection: about 2.6%.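 Rule for the calls, unless noted: active = mean inhibition above about 50% in the one-dose retest (limit read from the data); inactive = the rest.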

SMILES	SENP8 block-1	SENP1 FRET inh	SENP7 inh	SENP6 inh	Platelet DG rel	SENP8 block-2	SENP8 conf	SENP6 conf	SENP7 conf	Casp3 select	SENP luc ctr
c1csc(-c2nnc(-c3ccc(N4CCOCC4)cc3)o2)c1	11.0	-11.0	52.1*	58.9*	2.4	-280.9	-11.6	-2.3	29.6	32.1	15.9
CCC1(CC)NC(=O)N(CC(=O)N2CCN(S(=O)(=O)c3cccc(F)c3)CC2)C1=O	2.6	1.6	3.1	-12.9	-1.5	0.7	x	x	x	x	x
O=C1c2ccccc2C(=O)C1c1ccc2ccccc2n1	81.0*	-25.5	99.5*	80.7*	17.7	18.7	9.7	33.6	42.1	29.5	19.7
CCCC[C@@H]1C[C@H]1[C@@H](NC(=O)c1cccs1)c1ccc(C(F)(F)F)cc1	6.4	x	-8.1	1.0	-3.2	x	x	x	x	x	x
Oc1ccc(C=NNc2nc3ccccc3s2)c(O)c1	x	-6.5	x	x	x	-195.7	x	x	x	x	x
O=c1[nH]c2ccccc2nc1/C=C/c1ccc(F)cc1	58.5*	-24.6	54.8*	64.4*	1.5	-398.6	25.7	26.1	22.8	19.0	10.0
CC1=NN(c2ccccc2)C(=O)/C1=C\c1cn(CCC#N)nc1-c1ccc(Cl)cc1	-3.0	2.7	8.7	45.7	-3.3	21.5	x	x	x	x	x
Cc1ccc(N2C(=O)c3ccc(N)cc3C2=O)cc1C	39.6	-24.6	50.6*	64.7*	13.9	-87.7	63.0*	59.8*	85.9*	54.5*	62.8*
Cc1ccc(NC(=O)Cn2cccc2)c(Br)c1	-1.1	0.7	9.8	-13.6	1.9	12.6	x	x	x	x	x
COc1cccc(C(C[N+](=O)[O-])c2c(C)[nH]n(-c3ccccc3)c2=O)c1 (stereo not given)	64.6*	3.6	85.4*	82.9*	16.7	72.9*	8.2	8.2	1.6	-3.0	-2.3
O=C(NCCCN=C1NS(=O)(=O)c2ccccc21)c1ccc(F)cc1	-3.5	0.3	7.0	-1.4	13.9	10.6	x	x	x	x	x
CC1CCCC(C)N1C(=O)CN1c2cccc3cccc(c23)S1(=O)=O (stereo not given)	-11.9	3.9	-9.1	-4.1	x	i	x	x	x	x	x
COC(=O)CCC(=O)N1CN2CN(C(=O)CCC(=O)OC)CC([N+](=O)[O-])(C2)C1	-0.3	-2.7	8.5	94.8*	-3.2	19.2	-26.5	-20.7	-11.2	-11.0	-7.7
Cc1ccc2nc(-c3sc4nc(C)ccc4c3N)[nH]c2c1	24.2	-18.4	6.8	56.0*	0.3	-253.3	49.5	42.8	29.6	12.1	24.2
Cc1ccc(NC(=O)/C(Cl)=C\c2ccccc2)cc1	85.9*	2.3	91.2*	94.1*	5.4	17.1	82.6*	86.9*	100.0*	83.6*	74.8*
COc1cc(Nc2cccc(-c3ccccc3)n2)cc(OC)c1OC	x	1.0	x	x	x	-55.1	x	x	x	x	x
COc1cc(C)c2sc3ccccc3c(=O)c2c1NCCN(C)C	x	-42.1	x	x	x	21.3	x	x	x	x	x
Cc1cc(C)cc(COc2ccc3c(C)c(CC(=O)O)c(=O)oc3c2C)c1	-3.1	-4.8	-4.1	-8.6	-2.8	-298.8	x	x	x	x	x
Cc1cc(C(=O)O)ccc1N/C=C1\CCCC(C)C1=O (stereo not given)	76.5*	-10.5	27.0	79.5*	-1.7	-43.5	9.3	88.9*	98.6*	62.3*	88.0*
COc1cc2c(C#N)c(N3CCN(C)CC3)nc(N)c2c(N)n1	0.9	-53.7	55.2*	58.9*	10.5	-274.8	-15.7	-3.7	-6.0	-3.3	-13.2
O=C1/C(=C/c2cccs2)Cc2ccccc21	84.2*	0.5	92.3*	91.0*	18.5	7.0	82.6*	90.9*	98.6*	86.7*	70.4*
COc1cc(/C=N/O)ccc1OCc1ccccc1Cl	41.4	-0.5	50.2*	66.7*	4.1	7.9	43.1	54.8*	79.0*	33.0	59.4*
Cc1ccc2c(c1)N=C(c1ccc(F)cc1)CO2	95.0*	9.0	97.4*	97.8*	x	-155.6	4.4	97.0*	102.2*	90.6*	49.9
Cc1ccc(S(=O)(=O)/N=C(/NC(=S)Nc2ccccc2)c2ccccc2)cc1	36.6	-3.6	47.3	73.6*	3.6	13.3	67.2*	65.4*	85.8*	34.8	27.9
O=C1/C(=C/c2ccc(O)c(O)c2)Oc2cc(O)ccc21	-2.7	-20.0	5.6	4.5	x	-240.5	x	x	x	x	x
SMILES	SENP8 block-1	SENP1 FRET inh	SENP7 inh	SENP6 inh	Platelet DG rel	SENP8 block-2	SENP8 conf	SENP6 conf	SENP7 conf	Casp3 select	SENP luc ctr
N/C(=N\OC(=O)c1ccc2c(c1)OCO2)c1ccncc1	43.1	6.7	60.5*	68.1*	20.3	10.5	53.0*	48.1	76.0*	82.3*	59.5*
Cc1ccc(N/N=C/c2ccncc2)cc1	-15.0	-3.4	4.5	-20.8	0.7	26.5	x	x	x	x	x
O=C(c1ccc2c(c1)OCCCO2)c1cccs1	29.9	0.6	49.6	53.8*	10.7	10.0	51.5*	49.6	82.2*	66.4*	63.3*
CC(C(=O)O)c1ccc(C(=O)c2ccccc2)s1 (stereo not given)	52.1*	-1.2	40.6	68.4*	x	7.3	61.6*	51.6*	79.3*	87.9*	61.0*
CC(=O)Nc1ccc(NC2=CC(=O)c3ccccc3C2=O)cc1	-4.4	1.5	6.1	13.0	3.4	-5.5	x	x	x	x	x
COc1cc(NC(=O)c2cc3sccc3n2C)cc(OC)c1	50.0*	-13.2	65.6*	64.5*	1.9	-10.4	5.5	59.7*	83.6*	40.5	65.3*
COc1ccc(-c2nc3ccccn3c2Cl)cc1	96.4*	-1.8	99.6*	97.4*	26.1	-263.0	4.9	99.4*	103.2*	98.1*	97.3*
C=CCNC(=O)C1CCC(C(=O)NCC=C)CC1 (stereo not given)	-1.6	0.3	-8.0	-1.2	-7.8	-3.1	x	x	x	x	x

Screening results as filed in PubChem BioAssay.
